The list is not random: actives were taken first. Their share in the collection is about 3.3%.
SIAE inh: human SIAE inhibition, primary screen | Q9HAT2 | SIAE FP-Rh probe binding, fluorescence polarization | inhibition, % at 9.66 µM | 0.69% of 370,000 active | AID 1053197;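 active = inhibition above a cutoff: mean of compounds within the control limits plus 3 SD of those, cut at about 17% in these data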;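 also: 0% = plate median of compound wells and 100% = probe without SIAE protein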
PRMT1 inh: blocks human protein arginine methyltransferase 1 | Q99873 | recombinant PRMT1, activity-based probe fluorescence polarization | inhibition, % at 2.79 µM | 1.3% of 370,000 active;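 active = inhibition above about 21% made by adding two undisclosed values, limit read from the data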
Target sequence (Q99873 whole entry, looked up): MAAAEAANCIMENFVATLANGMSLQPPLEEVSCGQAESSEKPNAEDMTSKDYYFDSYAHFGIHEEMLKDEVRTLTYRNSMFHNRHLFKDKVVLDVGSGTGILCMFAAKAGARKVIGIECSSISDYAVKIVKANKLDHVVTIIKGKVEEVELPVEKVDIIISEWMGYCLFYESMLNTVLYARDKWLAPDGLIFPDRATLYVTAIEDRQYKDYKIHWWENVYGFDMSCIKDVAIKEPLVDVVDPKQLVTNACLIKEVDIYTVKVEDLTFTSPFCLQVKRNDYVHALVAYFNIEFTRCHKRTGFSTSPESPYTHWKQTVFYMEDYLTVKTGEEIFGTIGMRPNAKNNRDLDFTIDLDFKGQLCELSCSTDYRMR
HTRA1 inhibitor: blocks human HTRA1 serine peptidase. Q92743. recombinant HTRA1, FP-rhodamine activity-based probe, fluorescence polarization. inhibition, % at 5.96 µM. 0.5% of 340,000 active. AID 504803; in the data active = inhibition above about 36%;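 also: 0% = enzyme with DMSO and 100% = wells lacking enzyme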
ABHD4 inh: inhibits mouse alpha/beta hydrolase domain 4; Q8VD66; 0.54% of 370,000 active; inhibition, % at 8.92 µM; purified mABHD4, FP-Rh probe fluorescence polarization; AID 720543;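 active = inhibition exceeding the mean over every tested compound plus 3 SD, cut at about 30% in these data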;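 also: 0% = plate median of compound wells and 100% = S159A mutant with DMSO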
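assay system = mABHD4 protein | compound dosing = single nominal dose of 8.92 µM, 0.89% DMSO final | read-out basis = percent inhibition of probe binding, normalized to plate controls | schedule = Enzyme–compound pre-incubation 45 min, then probe 60 min, both 25 °C | detection = fluorescence polarization, excitation 525 nm, emission 598 nm, BODIPY TMR filters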
rCAG binder: molecules binding r(CAG) RNA repeats | 1.3% of 370,000 active | inhibition, % at 3 µM | r(CAG) RNA repeat, TO-PRO-1 dye displacement fluorescence;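 active = inhibition above the plate cutoff, the mean of all test compounds on that plate plus 3 SD, cut at about 35% in these data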;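 also: 0% = DMSO alone and 100% = 100 µM mitoxantrone as full dye displacement; higher means more dye released from RNA so lower well fluorescence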
PRMT1 inh conf: PRMT1 (human) inhibition, FP confirmation; inhibition, % at 2.79 µM; AID 687036; 42% of 3,300 active; shares compounds with PRMT1 inh; recombinant His-PRMT1, activity-based probe fluorescence polarization;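 active = mean inhibition across replicates above the hit cutoff derived for the earlier primary screen, cut at about 22% in these data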
ABHD4 confirm: ABHD4 (mouse) inhibition, FP confirmation; purified mABHD4, FP-Rh probe fluorescence polarization; shares compounds with ABHD4 inh; inhibition, % at 8.92 µM; AID 720658; 55% of 1,800 active;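 active = mean inhibition across replicates above the hit cutoff set in the primary screen, cut at about 30% in these data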;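 also: 0% = wild-type ABHD4 with DMSO and 100% = catalytically dead S159A mutant with DMSO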
SIAE inh conf: confirmation of human SIAE inhibitors; inhibition, % at 9.66 µM; SIAE FP-Rh activity-based probe, fluorescence polarization; shares compounds with SIAE inh; AID 1117263; 13% of 2,300 active;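 active = mean inhibition of the replicates above the hit cutoff set in the primary screen, cut at about 17% in these data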;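 also: 0% = SIAE with DMSO and probe and 100% = probe without SIAE; inhibitors lower polarization as more probe stays unbound to SIAE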
Numbers without * were called inactive; / = not tested or not shown; ! = not active in a repeat.

SMILES	SIAE inh	PRMT1 inh	HTRA1 inhibitor	ABHD4 inh	rCAG binder	ABHD4 confirm	others
CCOc1ccc(C2(C#N)CC[N+](C)(C)CC2)cc1	5	-3	5	4	0	/
Nc1c2c(nc3ccccc13)CCN(Cc1ccccc1)C2	-1	44*	2	8	-53	/	PRMT1 inh conf=9
NP(=O)(Oc1ccccc1Cl)Oc1ccccc1Cl	6	5	16	5	-4	/
Cc1cccc(N=C2c3cc([N+](=O)[O-])ccc3-c3c2cc([N+](=O)[O-])cc3[N+](=O)[O-])c1	8	-1	26	4	4	/
O=C(N/N=C/c1c(O)n(Cc2ccccc2)c(=O)[nH]c1=O)c1ccccc1O	28*	2	35	61*	81*	38*	SIAE inh conf=5
Cc1cc(N2CCNC[C@@H]2C)ccc1N1CC[C@@H](O)C1	7	47*	/	20	5	/	PRMT1 inh conf=3
CCN(CC)c1ccc(/C=C2/C(=O)NC(=O)N(Cc3ccco3)C2=O)cc1	-87	30*	-17	-71	30	/	PRMT1 inh conf=3
COc1ccccc1N1C(=O)NC(=O)/C(=C\c2cnn(-c3ccccc3)c2)C1=O	-5	1	-4	-1	7	/
O=C1C(Cl)=CC(=Nc2ccc(O)cc2)C=C1Cl	21*	22*	25	32*	17	58*
CC(C)NC(C)C(=O)C12CC3CC(CC(C3)C1)C2 (configuration not stated)	4	-3	3	0	-1	/
CCCCn1c(N)c(C(=O)OCCOC)c2nc3ccccc3nc21	6	0	/	3	-1	/
CSc1ccc(C(=O)C2CCCN(CCCn3cccn3)C2)cc1 (configuration not stated)	-6	-1	-6	7	-6	/
c1ccc(NC2=NCCS2)cc1	0	3	6	-3	-2	/
NP(=O)(OCC(F)(F)F)Oc1cccc2ccccc12 (configuration not stated)	1	0	10	1	0	/
Cc1nn(C2CCOC(C)(C)C2)c2c1C(c1ccc(OC(C)C)cc1)SCC(=O)N2 (configuration not stated)	11	28*	-3	-1	0	/	PRMT1 inh conf=41*
CCOc1ccc(N2C(=O)NC(=O)/C(=C\c3cc(OC)c(OC)cc3[N+](=O)[O-])C2=O)cc1	/	/	6	/	/	/
CN1CCc2nc3ccc(F)cc3c(C(N)=O)c2C1	-1	0	-3	-8	4	/
CC(C)c1ccc(N2C(=O)NC(=O)/C(=C\c3cnc(-c4ccccc4)nc3)C2=O)cc1	-13	7	-3	1	31	/
Cc1[nH]c2ccc(OC(F)(F)F)cc2c1CCNCc1ccc(Cl)cc1	8	5	13	42*	2	31*
O=C1NS(=O)c2cc([N+](=O)[O-])cc([N+](=O)[O-])c21 (configuration not stated)	-4	38*	7	12	-3	/	PRMT1 inh conf=27*
Cc1cc(OCC(=O)NCC(O)c2ccccc2)c2c3c(c(=O)oc2c1)CCCC3 (configuration not stated)	-3	3	1	3	2	/
COc1ccc2[nH]c(C)c(CCNCc3cccnc3)c2c1	22*	120*	5	34*	0	3	PRMT1 inh conf=3;SIAE inh conf=4
C[C@H]1CNCCN1c1ccc(N2CC[C@@H](O)C2)c(C#N)c1	15	-1	/	3	1	/
C=CCn1c(O)c(C(C)=Nc2ccc(N(CC)CC)cc2)c(=O)[nH]c1=O	2	19	7	39*	3	0
CN1CCC2(CC1)C(C#N)=C(N)NC(S)=C2C#N	-8	31*!	15	8	-5	/	PRMT1 inh conf=19
SMILES	SIAE inh	PRMT1 inh	HTRA1 inhibitor	ABHD4 inh	rCAG binder	ABHD4 confirm	others
CC1CC(OP(O)(=S)c2ccc(N(C)C)cc2NC(=O)c2cccs2)CC(C)(C)C1 (configuration not stated)	9	7	-5	41*	22	50*
FC(F)(F)c1ccc(-c2ccc3c(c2)CNCc2cnnn2-3)cc1	3	3	/	34*	1	25
C1=C(c2c[nH]c3ccccc23)CCN(Cc2ccccc2)C1	5	2	-4	4	4	/
CCCC(C)n1[nH]c(=O)c2c1NC(=O)CSC2c1ccc(OC)cc1 (configuration not stated)	3	4	3	1	4	/
O=c1[nH]c(=S)n(-c2ccc(Cl)cc2)c(O)c1C=Nc1ccc(N2CCOCC2)cc1	-1	8	7	40*	9	29
COC1C(C)OC(OC2CC(C)(O)Cc3cc4c(c(O)c32)C(=O)c2c(O)cc3c(c2C4=O)OC2OC3(C)C(O)C(N(C)C)C2O)C(OC)C1(C)OC (configuration not stated)	-9	124*	5	-6	-43	/	PRMT1 inh conf=98*
COC(=O)C1=C(c2ccc(S(C)(=O)=O)cc2)C[C@@H]2CC[C@H]1N2C(=O)N1CCCCC1	-2	2	1	-3	0	/
O=C1CC(=O)N(Cc2ccccc2)C(=O)N1	4	11	3	4	4	/
O=C(NC1CCCCC1)Oc1cc2oc(=O)sc2cc1Cl	3	85*	8	31*	21	24
CN(C)c1ccc(/C=C2/C(=O)NC(=O)N(Cc3ccco3)C2=O)cc1	-13	29*	-1	-12	26	/	PRMT1 inh conf=3
CCOC(=O)[C@]1(C#N)[C@@H]2C=CC(C(N)=O)=CN2[C@@H](C(N)=O)[C@@H]1c1ccc(F)cc1	2	0	5	0	1	/
COc1ccc(OC(=O)N(C)C[C@H]2OCc3cnnn3CCCC(=O)N([C@@H](C)CO)C[C@H]2C)cc1	5	-3	4	-3	2	/
Nc1c(Br)cc2c3c(cccc13)-c1ccccc1-2	4	7	/	55*	16	57*
CCC1([N+](=O)[O-])COP(=O)(NCc2cccnc2)OC1 (configuration not stated)	7	-3	3	0	3	/
CCN(CC)c1ccc(N=Cc2c(O)n(-c3ccccc3C)c(=O)[nH]c2=O)cc1	12	28*	60*	64*	9	4	PRMT1 inh conf=0
CCOC(=O)CNC(=O)N1Cc2cc(-c3ccc(OC)cc3)ccc2-n2nncc2C1	-3	-5	/	-3	4	/
Cc1cc(=O)oc2cc3c(cc12)CCCN3	3	-2	7	10	-1	/
CN(C)[C@@H]1C(=O)C(C(N)=O)=C(O)[C@@]2(O)C(=O)C3=C(O)c4c(O)cccc4[C@@](C)(O)C3C[C@@H]12 (some centres not stated)	14	19	22	64*	26	9

Assay outcomes: PubChem, The Scripps Research Institute Molecular Screening Center
